High-throughput results: PubChem, Sanford-Burnham Center for Chemical Genomics
SKN-1 block: blocks SKN-1 activity in C. elegans; C. elegans VP596 Pgst-4::GFP/RFP ratio, acrylamide-induced, 24 h; inhibition, % at 21.8 µM; 360,000 tested, 0.49% active; AID 624304;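 active means interference check ratio from 0.5 to 1.5 plus GFP to RFP signal ratio inhibition reaching or exceeding a fixed threshold, cut at about 30% in these data, passing the limit was not always enough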
MPTP block: inhibitors of mitochondrial permeability transition pore. inhibition, % at 10 µM. isolated mouse mitochondria, Ca2+ swelling absorbance, 30 min. AID 602449. 360,000 tested, 1.4% active;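 active means inhibition of 50% or more, scaled per plate between neutral and stimulator controls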;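 further: 0% = DMSO wells given calcium and 100% = 1 mM EGTA wells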
MT1-MMP act inh: MT1-MMP (human) activation inhibition. P50281. HT1080 RFP-PRO-GFP cells, GFP/RFP ratio fluorescence, overnight; percent of plate control window, DMSO zero. GFP/RFP ratio change, % at 20 µM. 360,000 tested, 0.061% active;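 active means GFP/RFP ratio change of at least 30% with cell ATP level not reduced by more than half and red fluorescence within 50% of control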
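Assay system: HT1080 cells carrying an RFP-PRO-GFP reporter | Dosing: Single dose of 20 µM compound, 1% DMSO final | Incubation: Cells overnight before dosing, compound overnight, 37 °C, 5% CO2 | Evaluation: GFP/RFP fluorescence ratio | Control set: DMSO and RFP-L50D-GFP cell wells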
ATG4B inh: inhibitors of human ATG4B cysteine protease | 340,000 tested, 0.51% active | Q9Y4P1 | ATG4B cleavage of LC3-PLA2, NBD-HPC fluorescence, 1 h | inhibition, % at 8.33 µM; in the data active means inhibition above about 40%
Target sequence (Q9Y4P1 whole entry, looked up): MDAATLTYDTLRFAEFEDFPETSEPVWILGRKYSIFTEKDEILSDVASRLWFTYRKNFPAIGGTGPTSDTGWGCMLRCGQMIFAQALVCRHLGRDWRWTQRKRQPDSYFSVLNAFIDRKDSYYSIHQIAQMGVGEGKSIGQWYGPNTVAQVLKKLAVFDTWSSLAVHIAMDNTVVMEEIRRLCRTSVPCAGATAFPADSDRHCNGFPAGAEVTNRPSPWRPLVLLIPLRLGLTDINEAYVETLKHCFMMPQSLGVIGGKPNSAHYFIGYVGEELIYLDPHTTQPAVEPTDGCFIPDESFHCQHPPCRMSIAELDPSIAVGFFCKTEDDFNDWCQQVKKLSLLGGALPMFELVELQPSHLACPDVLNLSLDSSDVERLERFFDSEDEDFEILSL
ATG4B confirm: confirmation of human ATG4B inhibitors; 320 tested, 92% active; ATG4B protease fluorescent substrate cleavage assay; inhibition, % at 8.33 µM; shares compounds with ATG4B inh; in the data active means inhibition above about 39%
PLA2 ctr: counter-screen for ATG4B inhibitors: human phospholipase A2. shares compounds with ATG4B inh. purified PLA2, NBD-C6-HPC fluorescence, 45 min. inhibition, % at 8.33 µM. 1,600 tested, 66% active; in the data active means inhibition above about 50%
Target sequence (P04054 whole entry, looked up): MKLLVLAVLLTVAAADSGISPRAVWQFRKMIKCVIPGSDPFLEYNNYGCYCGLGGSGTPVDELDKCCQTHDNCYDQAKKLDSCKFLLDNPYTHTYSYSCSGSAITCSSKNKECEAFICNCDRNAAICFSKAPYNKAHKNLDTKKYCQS
MPTP counter: Rhodamine 123 counter-screen of mitochondrial pore hits. shares compounds with MPTP block. isolated mitochondria, membrane potential, Rhodamine 123 fluorescence. 5,000 tested, 78% active. inhibition, % at 10 µM; in the data active means inhibition above about 22%;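 further: 0% = DMSO vehicle and 100% = positive control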
* = called active by the depositor. The list is not random: actives were taken first. Their share in the collection is about 2.3%.

Screening O=C(COc1ccc(-c2nnco2)cc1)Nc1c(F)cccc1F returned SKN-1 block 9, MPTP block 1, MT1-MMP act inh 1 and ATG4B inh -2.
For O=C(Nc1cccc(C(=O)Nc2ccc(Br)cc2)c1)c1ccccc1 the results were SKN-1 block -6, MPTP block 27, MT1-MMP act inh 3 and ATG4B inh -2.
Screening COc1cc(/C=C/C(=O)OCC(=O)N2CCN(S(=O)(=O)c3ccc(C)cc3C)CC2)cc(Cl)c1OC returned SKN-1 block 2, MPTP block -2, MT1-MMP act inh 1 and ATG4B inh -12.
Screening CC(=O)c1ccc(S(=O)(=O)NCCC(=O)OCC(=O)N2CCCC2=O)cc1 returned SKN-1 block 2, MPTP block 2, MT1-MMP act inh -2 and ATG4B inh 3.
For CC(=O)Nc1ccc2nc(-c3ccccn3)[nH]c2c1 the results were SKN-1 block -24, MPTP block -6, MT1-MMP act inh 6 and ATG4B inh -8.
Screening O=C(CSC1=NCCS1)Nc1ccc2ccccc2c1 returned SKN-1 block 4, MPTP block 0, MT1-MMP act inh 1 and ATG4B inh -4.
Screening Cc1cc(O)c(C(C)C)cc1N=Nc1ccccc1C(=O)O returned SKN-1 block 16, MPTP block 76*, MT1-MMP act inh 22, ATG4B inh -2 and MPTP counter 52*.
COc1ccccc1-n1c(SCC(=O)c2ccc(O)cc2O)nc2cc([N+](=O)[O-])ccc21 was read as SKN-1 block 7, MPTP block 88*, MT1-MMP act inh 0, ATG4B inh 10 and MPTP counter 66*.
For Cc1nc2c(OCc3ccc(C(F)(F)F)cc3)cccn2c1N(C)CC1CC1 the results were SKN-1 block 4, MPTP block 81*, MT1-MMP act inh 7 and MPTP counter 107*.
CCN(CC)CCn1c2ccccc2c2nc3ccc([N+](=O)[O-])cc3cc21 was read as SKN-1 block 10, MPTP block -2, MT1-MMP act inh 4 and ATG4B inh 6.
Screening C=CCC1(CC=C)CCCN1C(=O)c1cc(COc2cccc(OC)c2)on1 returned SKN-1 block 30, MPTP block 1, MT1-MMP act inh 3 and ATG4B inh -5.
For O=C(/C=C/c1ccc(Cl)cc1)Nc1ccc(N2CCOCC2)cc1 the results were SKN-1 block 11, MPTP block 2, MT1-MMP act inh 0 and ATG4B inh 5.
For CCCSc1nnc(NC(=O)Nc2ccc(F)cc2)s1 the results were SKN-1 block 8, MPTP block 86*, MT1-MMP act inh -29, ATG4B inh 1 and MPTP counter 98*.
For O=[N+]([O-])c1ccc(CS(=O)(=O)c2ccc(Cl)cc2)cc1 the results were SKN-1 block 14, MPTP block 0, MT1-MMP act inh 5 and ATG4B inh -5.
Screening COc1ccc(CNc2ncnc3c2[nH]c2ccccc23)cc1 returned SKN-1 block 19, MPTP block 91*, MT1-MMP act inh 7, ATG4B inh 47*, PLA2 ctr 71* and MPTP counter 91*.
For CCOC(=O)c1sc2ncnc(N3CCN(C)CC3)c2c1C the results were SKN-1 block -7, MPTP block -4, MT1-MMP act inh 0 and ATG4B inh -9.
O=C(c1ccc(N2CCCCC2)c([N+](=O)[O-])c1)N1CCN(c2ccccn2)CC1 was read as SKN-1 block -11, MPTP block 2, MT1-MMP act inh -4 and ATG4B inh -2.
`COc1ccccc1NC(=O)CSCc1ccc([N+](=O)[O-])cc1` gave SKN-1 block 12, MPTP block 3, MT1-MMP act inh 1 and ATG4B inh -9.
For OCCN1CCN(CC/C=C2/c3ccccc3Sc3ccc(C(F)(F)F)cc32)CC1 the results were SKN-1 block 24, MPTP block 91*, MT1-MMP act inh -4, ATG4B inh -1 and MPTP counter -13.
`COc1ccc(NC(=S)NNc2ccc([N+](=O)[O-])cc2S(=O)(=O)Nc2ccc(C)cc2C)cc1` gave SKN-1 block -5, MPTP block 97*, MT1-MMP act inh -1, ATG4B inh 43*, PLA2 ctr 57* and MPTP counter 56*.
`O=C(NC(=S)Nc1cc(-c2nc3ccccc3[nH]2)ccc1Cl)c1ccc2c(c1)OCO2` gave SKN-1 block 16, MPTP block 57*, MT1-MMP act inh -1, ATG4B inh 52*, PLA2 ctr 60* and MPTP counter 39*.
Cc1ccc(OCCNS(=O)(=O)c2ccc(N3CCCC3=O)cc2)cc1C was read as SKN-1 block -1, MPTP block 104*, MT1-MMP act inh 4, ATG4B inh -37 and MPTP counter 92*.
For COC(=O)C(C)NC(=O)CNS(=O)(=O)c1ccc(F)cc1 (stereo not drawn) the results were SKN-1 block -2, MPTP block -1, MT1-MMP act inh 8 and ATG4B inh -6.
Cc1ccc(NS(=O)(=O)c2cc([N+](=O)[O-])ccc2NNC(=S)Nc2cc(C)ccc2C)c(C)c1 was read as SKN-1 block 10, MPTP block 110*, MT1-MMP act inh -23, ATG4B inh 58*, PLA2 ctr 73* and MPTP counter 67*.
Cc1cc(C(C)(C)C)cc(C)c1S(=O)(=O)N1CCN(C(=O)c2cc([N+](=O)[O-])c[nH]c2=O)CC1 was read as SKN-1 block 5, MPTP block 1, MT1-MMP act inh -1 and ATG4B inh -12.
CCCCc1ccc(NC(=S)NCc2cccc(OC)c2)cc1 was read as SKN-1 block -13, MPTP block 70*, MT1-MMP act inh 0, ATG4B inh 80*, PLA2 ctr 79* and MPTP counter 91*.
Screening COC(=O)c1c(NC(=O)COc2ccc(Cl)cc2)sc2c1CC(C)(C)NC2(C)C returned SKN-1 block 4, MPTP block 2, MT1-MMP act inh -17 and ATG4B inh -4.
Screening O=C(NNc1ccc([N+](=O)[O-])cn1)Nc1ccc(N=Nc2ccccc2)cc1 returned SKN-1 block 22, MPTP block 91*, MT1-MMP act inh 11, ATG4B inh -2 and MPTP counter 64*.
